In ChEMBL document CHEMBL3808283, “Biological Characterization and in Vivo Assessment of the Activity of a New Synthetic Macrocyclic Antifungal Compound” (J Med Chem, 2016):
In brackets after ≈: the same amount, converted by molar mass. Activity calls are given as the source filed them. The calls are words filed in the database; no cut-off is given here.

Tests used:
Candida albicans [1] = assay: Antifungal activity against azole-susceptible Candida albicans isolate DSY294 in immunocompetent Balb/c mouse candidiasis model assessed as reduction in CFU count in kidney at 40 mg/kg/day, ip regime measured on day 7 post infection; type: functional, organism-based
Method in brief: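 Immunocompetent BALB/c mice, groups of 10, were injected in the lateral tail vein with 7 × 10^4 CFU of C. albicans in 200 µL saline. Drug was given ip daily at 40 mg/kg/day in DMSO/PEG 400 2:1 (0.1 mg/mL, 100 µL). Kidneys were taken on day 7, homogenized and plated on YPD agar for 2 days at 30 °C. Read-out was CFU/g; Wilcoxon rank-sum test, P<0.05.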

Candida albicans [2] = assay: Antifungal activity against azole-resistant Candida albicans isolate DSY296 in immunocompetent Balb/c mouse candidiasis model assessed as reduction in CFU count in spleen at 40 mg/kg/day, ip regime measured on day 7 post infection; type: functional, organism-based
Method in brief: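 Immunocompetent BALB/c mice, 10 per strain group, received 7 × 10^4 CFU of C. albicans in 200 µL saline via the lateral vein. Drug was given i.p. daily at 40 mg/kg/day as a 0.1 mg/mL solution in DMSO/PEG 400 (2:1), 100 µL per dose. On day 7, spleen and kidneys were weighed, homogenized, and plated on YPD agar (2 days, 30 °C) for CFU/g. Analysis used Wilcoxon rank-sum, P<0.05.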

Pichia kudriavzevii [3] = assay: Ratio of MIC at 24 hrs to MIC at 48 hrs for Candida krusei 193T; type: functional
Method in brief: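 MICs by EUCAST broth microdilution, with the update for non-fermenting yeasts, incubated at 37 °C. Read at 24, 48 and 72 h as the lowest concentration preventing visible growth.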

Candida albicans [4] = assay: Antifungal activity against Candida albicans 53T up to 96 hrs by broth dilution assay; type: functional, organism-based
Candida albicans [5] = assay: Antifungal activity against Candida albicans 15T up to 96 hrs by broth dilution assay; type: functional, organism-based
Magnusiomyces capitatus [6] = assay: Antifungal activity against Geotrichum capitatum up to 96 hrs by broth dilution assay; type: functional
Candida albicans [7] = assay: Upregulation of orf19.4907 gene expression in Candida albicans SC5314 at 3 uM after 15 mins by microarray method relative to control; type: functional
Method in brief: (§1)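 Log-phase cultures in liquid YEPD were exposed to 3 µM compound (final) for 15 or 45 min, with untreated controls sampled at the same times, in three biological replicates. Total RNA was extracted by glass-bead/phenol-chloroform disruption and integrity-checked. One-color Cy3-labelled cRNA (600 ng) was hybridized for 17 h at 65 °C to 8 × 15K arrays, and fold change was taken versus control.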

Candida albicans [8] = assay: Upregulation of CDR1 gene expression in Candida albicans SC5314 at 3 uM after 15 mins by microarray method relative to control; type: functional
Method in brief: (§2)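 Log-phase C. albicans SC5314 in liquid YEPD exposed to 3 µM final for 15 or 45 min; untreated controls taken at the same time points. Three biological replicates. RNA extracted by glass-bead/phenol-chloroform method and integrity checked. One-color Cy3-labeled cRNA (600 ng) hybridized 17 h at 65 °C to 8 × 15K arrays. Expression expressed as fold change versus control.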

Candida albicans [9] = assay: Upregulation of orf19.6873.1 gene expression in Candida albicans SC5314 at 3 uM after 15 mins by microarray method relative to control; type: functional; method in brief: as §1
Candida albicans [10] = assay: Upregulation of orf19.1438 gene expression in Candida albicans SC5314 at 3 uM after 45 mins by microarray method relative to control; type: functional; method in brief: as §2
Candida albicans [11] = assay: Upregulation of PDR16 gene expression in Candida albicans SC5314 at 3 uM after 45 mins by microarray method relative to control; type: functional; method in brief: as §2
Candida albicans [12] = assay: Upregulation of orf19.4907 gene expression in Candida albicans SC5314 at 3 uM after 45 mins by microarray method relative to control; type: functional; method in brief: as §1
Candida albicans [13] = assay: Upregulation of RTA2 gene expression in Candida albicans SC5314 at 3 uM after 45 mins by microarray method relative to control; type: functional; method in brief: as §2
Candida albicans [14] = assay: Antifungal activity against Candida albicans 4T measured at 48 hrs by broth dilution assay; type: functional
Method in brief: (§3)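 EUCAST broth microdilution, including the update for non-fermenting yeasts (Cryptococcus, Geotrichum), on clinical and reference yeast isolates. Incubated at 37 °C and read at 24, 48 and 72 h. MIC taken as the lowest concentration with no visible growth. For Cryptococcus and Geotrichum, MICs were read only once growth was visible in the control row.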

Pichia kudriavzevii [15] = assay: Antifungal activity against Candida krusei 193T measured at 24 hrs by broth dilution assay; type: functional; method in brief: as §3
Candida parapsilosis [16] = assay: Antifungal activity against Candida parapsilosis 64E measured at 72 hrs by broth dilution assay; type: functional; details: Lodderomyces parapsilosis; method in brief: as §3
Nakaseomyces glabratus = assay: Antifungal activity against Candida glabrata 70 measured at 72 hrs by broth dilution assay; type: functional; details: Nakaseomyces glabratus, 70, 72 h; method in brief: as §3
Candida tropicalis = assay: Antifungal activity against Candida tropicalis 86E measured at 72 hrs by broth dilution assay; type: functional; method in brief: as §3
Cryptococcus neoformans [17] = assay: Antifungal activity against Cryptococcus neoformans measured at 72 hrs by broth dilution assay; type: functional; method in brief: as §3
Magnusiomyces capitatus [18] = assay: Antifungal activity against Geotrichum capitatum measured at 24 hrs by broth dilution assay; type: functional; method in brief: as §3
Magnusiomyces capitatus [19] = assay: Antifungal activity against Geotrichum capitatum measured at 72 hrs by broth dilution assay; type: functional; method in brief: as §3
Cryptococcus neoformans [20] = assay: Fungicidal activity against Cryptococcus neoformans at 40 uM measured at 72 hrs by time kill assay; type: functional, organism-based
Candida parapsilosis [21] = assay: Fungicidal activity against Candida parapsilosis 81E at 40 uM after 24 to 48 hrs by time kill assay; type: functional, organism-based
Method in brief: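 EUCAST broth microdilution at 37 °C. From wells at MIC, 2×, 4× and 8× MIC, 10 µL aliquots were taken, serially 10-fold diluted in saline and plated on Sabouraud dextrose agar. Plates were incubated at 37 °C for 24/48 h, and 48 h for Cryptococcus and Geotrichum. Done in duplicate, detection limit 10 CFU/mL. A drop of at least 3 Log10 CFU/mL from the initial inoculum in 24 h counts as fungicidal; a smaller drop counts as fungistatic.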

SMILES: C/C=C/CNC(=N)NCCCCCCCCN1CCCCCCCCNC(=N)NC1=O
- Activity (Candida albicans [1]): Active
- Activity (Candida albicans [2]): Active
- Ratio (Pichia kudriavzevii [3]): 8
- Activity (Candida albicans [4]): Active
- Activity (Candida albicans [5]): Active
- Activity (Magnusiomyces capitatus [6]): Active
- fold change (FC) (Candida albicans [7]): 3.9
- fold change (FC) (Candida albicans [8]): 3.07
- fold change (FC) (Candida albicans [9]): 2.16
- fold change (FC) (Candida albicans [10]): 17.28
- fold change (FC) (Candida albicans [11]): 6.89
- fold change (FC) (Candida albicans [12]): 5.3
- fold change (FC) (Candida albicans [13]): 2.93
- MIC (Candida albicans [14]): 5 µM (≈ 2.18 µg/mL)
- MIC (Pichia kudriavzevii [15]): 10 µM (≈ 4.36 µg/mL)
- MIC (Candida parapsilosis [16]): 40 µM (≈ 17.4 µg/mL)
- MIC (Nakaseomyces glabratus): > 80 µM
- MIC (Candida tropicalis): 5 µM (≈ 2.18 µg/mL)
- MIC (Cryptococcus neoformans [17]): 20 µM (≈ 8.71 µg/mL)
- Activity (Magnusiomyces capitatus [18]): Active
- MIC (Magnusiomyces capitatus [19]): 10 µM (≈ 4.36 µg/mL)
- Activity (Cryptococcus neoformans [20]): Active
- Activity (Candida parapsilosis [21]): Active
